Screens from PubChem.
T cruzi inh: inhibitors of intracellular T. cruzi growth, primary screen, luminescence, NIH3T3 host cells. inhibition, % (test concentration not listed). AID 1885, 2009. T. cruzi beta-gal in NIH3T3, 90 h. actives 1.4% (n = 300,000);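 active means mean inhibition across valid replicates above about 55%, limit read from the data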;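 further: signal also drops with host cell toxicity which is not excluded here; 0% = plate median of DMSO wells and 100% = zero luminescence signal; higher percent means less beta-gal luminescence so fewer parasites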
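System: mouse NIH/3T3 fibroblasts infected with β-gal-expressing T. cruzi Tulahuen C4 / Input: NIH/3T3 cells, 5,000 per well / Buffer or medium: Low-serum DMEM with 2% FBS / Probe or stimulus: 5000 reporter trypomastigotes per well / Schedule: ≥90 h infection period, 3 h prior cell attachment / Measured by: GalScreen luminescence, 60 min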
PP5 primary: PP5 phosphatase inhibitors, primary screen, biochemical, fluorescence; Serine/threonine-protein phosphatase 5 (Homo sapiens), P53041; purified PP5c, OMFP substrate fluorescence; inhibition, % at 6.7 µM; actives 0.18% (n = 320,000);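 active means inhibition above the campaign's mean inhibition across all tested compounds plus 3 SD, cut at about 9.5% in these data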;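 further: 0% = DMSO only and 100% = 100 µM cantharidin control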
Target sequence (P53041 whole entry, looked up): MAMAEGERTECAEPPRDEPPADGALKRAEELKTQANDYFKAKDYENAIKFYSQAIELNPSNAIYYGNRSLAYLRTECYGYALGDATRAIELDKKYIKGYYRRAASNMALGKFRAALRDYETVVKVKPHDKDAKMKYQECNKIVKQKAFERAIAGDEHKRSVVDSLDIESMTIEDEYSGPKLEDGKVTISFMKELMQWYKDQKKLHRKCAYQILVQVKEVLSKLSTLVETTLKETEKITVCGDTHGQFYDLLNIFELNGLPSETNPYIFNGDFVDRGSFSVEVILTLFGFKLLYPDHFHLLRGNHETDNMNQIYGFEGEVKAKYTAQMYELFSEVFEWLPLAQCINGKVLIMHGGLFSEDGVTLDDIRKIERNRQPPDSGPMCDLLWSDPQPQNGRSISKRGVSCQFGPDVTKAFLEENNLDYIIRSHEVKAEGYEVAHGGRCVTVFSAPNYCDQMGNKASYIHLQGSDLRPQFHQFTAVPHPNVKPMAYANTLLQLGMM
CTSL1 counter: Fasciola hepatica cathepsin L1 inhibitors, primary screen, counter-screen for PFM18AAP inhibitor project, biochemical, QFRET, fluorogenic peptide substrate; recombinant F. hepatica cathepsin L1, Z-Leu-Arg-MCA fluorescence; inhibition, % at 5.96 µM; actives 0.49% (n = 300,000); AID 1906, 2009;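 active means inhibition above the mean of all tested compounds plus 3 SD, set per screening campaign, cut at about 17% in these data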;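 further: 0% = plate median of test compound wells and 100% = 1 µM Z-Phe-Ala-diazomethylketone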
GASC-1 inh: inhibitors of GASC-1 histone demethylase, primary screen, biochemical, fluorescence, DELFIA europium | Lysine-specific demethylase 4C (Homo sapiens), Q9H3R0 | GST-JMJD2C(1-420) H3K9me3 demethylation | inhibition, % at 2.35 µM | actives 0.069% (n = 330,000);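 active means more than half of a compound's replicate wells show inhibition beyond 50%, single wells judged on their own value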;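 further: signal counts dimethyl H3K9 product captured on neutravidin plate; 0% = median of DMSO wells and 100% = 0.3 times that DMSO median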
p-CIP stab down: p/CIP-EGFP fusion destabilizers, primary screen, fluorescence, F442A cells; Q05BA5; decrease of EGFP signal, % at 10 µM; actives 0.01% (n = 290,000); 16 h;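 active means EGFP signal decrease of at least 30% at 10 µM or well 3 SD below plate mean, unless failing retest; inactive means the rest, including hits failing retest or dose response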
H9c2 protect: cardioprotection against H2O2-induced cell death, primary screen, uHTS, H9c2 cells, ATPLite luminescence | H9c2 cardiomyocytes, H2O2 injury protection, 2 h | protection from H2O2 cell death, % at 20 µM | actives 0.63% (n = 360,000) | AID 588492, 2011;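 active means compounds giving at least 50% protection of heart cells from peroxide-induced death in the single-dose screen, raw or plate-pattern-corrected value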;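 further: 0% = DMSO wells with peroxide and 100% = DMSO wells without peroxide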
Numbers without * were called inactive; / = no result shown. Sampled rows, rich in hits. Any-hit rate of the full collection: about 2.4%.

SMILES	T cruzi inh	PP5 primary	CTSL1 counter	GASC-1 inh	p-CIP stab down	H9c2 protect
Cc1cccc2sc(N(CCN(C)C)C(=O)/C=C/c3cccs3)nc12	22.3	4.3	0.8	-1.7	-6.5	-9.6
Cn1c(=O)c2ccccc2n2c(CCl)nnc12	-11.5	0.6	27.6*	5.5	-3.0	-2.4
CCn1c2ccccc2c2cc(CNCCCN3CCOCC3)ccc21	60.7*	0.4	-1.9	0.1	-9.7	1.7
O=C(N1CCc2[nH]c3ccccc3c2C1)C(F)(F)F	-0.8	6.6	106.0*	10.1	-1.8	4.8
Cc1c(C(=O)Nc2ccc(-c3nnc4n3CCCCC4)cc2)oc2c1ccc1ccccc12	55.9*	3.5	6.6	-2.8	13.8	52.3*
Cc1ccc(N=CC2=C(O)CC(C)(C)CC2=O)nc1	-16.9	2.9	-0.1	-0.1	3.9	4.3
COc1cc(CCN2C(=O)c3cccc4cccc(c34)C2=O)c(S(=O)(=O)N2CCCCCC2)cc1OC	57.7*	3.1	3.1	10.5	-15.4	39.3
C/C(Cn1cnc([N+](=O)[O-])n1)=N\NC(=O)c1ccc(Br)cc1	40.9	4.1	-6.6	-0.3	-10.3	3.9
CC1CCCCC1NC(=O)/C=C/c1nc2ccccc2s1 (configuration not stated)	2.8	0.7	23.4*	-11.2	-2.8	-5.5
CN1CCN(c2ncnc3c2ncn3[C@H]2CN(Cc3ccc4c(c3)OCO4)C[C@@H](CO)O2)CC1	/	/	/	/	/	10.2
N/C(=N\OC(=O)COc1ccc2ccccc2c1)c1ccncc1	18.3	-0.3	-25.6	6.7	0.7	3.0
COc1cc(CCN2C(=O)c3cccc4cccc(c34)C2=O)c(S(=O)(=O)N2CCC(C)CC2)cc1OC	58.6*	1.2	6.2	-8.2	-10.3	7.3
CC1Cc2ccccc2N1C(=O)CSc1nc2c(c(=O)n(C)c(=O)n2C)n1Cc1ccc(F)cc1 (configuration not stated)	11.1	3.1	-1.3	-1.9	/	50.4*
C=CCN1C(=O)/C(=C2\SC(N3CCOCC3)=NC2=O)c2cc(Br)ccc21	14.8	1.1	-0.3	0.1	2.1	76.1*
COc1cccc2c(N/N=C/c3ccc(O)c(O)c3)cc(C)nc12	1.5	2.5	-3.3	-10.6	1.2	20.5
COc1cc(C(=O)Nc2ccc(NC(=O)c3cccc(Cl)c3)nc2)cc(OC)c1OC	10.0	/	/	1.5	-5.1	68.3*
CC(=O)Nc1ccc(NC(=O)CCc2nc3ccccc3c(=O)[nH]2)cc1	-9.4	2.7	-2.5	10.5	-4.3	11.0
O=C(N/N=C/c1cccc2nccnc12)c1ccccc1O	-8.7	-1.5	-2.5	3.5	-5.3	12.1
COc1cc2nc(Nc3ccc(C)c(C)c3)nc(N)c2cc1OC	56.1*	0.1	0.7	-14.5	-13.4	-2.8
COc1ccc(-c2nc(CN3CCCCC3c3cccnc3)c(C)o2)c(F)c1 (configuration not stated)	64.4*	-2.0	-1.1	/	-17.6	1.4
Cc1nc2ccc(C(=O)N3CCN(c4ccccc4)CC3)cn2c1N(C)C(=O)CCc1ccccc1	/	/	/	/	/	3.7
CCOc1ccc(N2CC(C(=O)NCCc3ccc(F)cc3)CC2=O)cc1 (configuration not stated)	-5.2	1.8	-1.8	10.5	-17.4	-0.8
Cc1ccc(S(=O)(=O)N2CCN(C(=O)[C@H](Cc3ccccc3)NC(=O)c3ccco3)CC2)cc1C	/	1.6	/	0.1	/	-1.2
COc1ccc(C(=O)NC(CCSC)C(=O)N2CCCCCC2)cc1 (configuration not stated)	2.3	-1.0	-4.0	11.4	-13.3	2.2
O=C(C1CCN(Cc2ccc(OCc3ccccc3)cc2)CC1)N1CCCC1	-4.1	1.3	-2.3	0.2	-7.2	-2.0
SMILES	T cruzi inh	PP5 primary	CTSL1 counter	GASC-1 inh	p-CIP stab down	H9c2 protect
CCN(CC)S(=O)(=O)c1ccc(=O)n(CC(=O)N2CCCc3cc(C)ccc32)c1	/	-0.7	/	-4.5	/	0.9
Oc1c(Cl)cc(Cl)cc1/C=N/Nc1ncc(Br)cn1	52.6	2.5	0.2	-21.2	9.7	58.6*
C/C(Cn1cnc([N+](=O)[O-])n1)=N\NC(=O)c1ccc(O)cc1O	55.3*	-2.3	-3.8	22.1	-7.5	8.9
CCc1ccccc1NC(=O)N1CCCC(CCC(=O)N(C)CCc2ccccn2)C1 (configuration not stated)	1.3	-0.5	-2.4	-0.5	8.0	-3.4
CCOc1ccc(-n2cc(C(=O)Nc3cccc(Cl)c3)c3cc(OC)c(OC)cc3c2=O)cc1	64.4*	2.2	-1.3	-3.6	-11.5	2.4
Cc1ccc(N/C(SCc2ccccc2C)=C(/C#N)C(=O)NCc2ccco2)cc1C	60.4*	5.4	1.5	-0.6	-5.1	-11.4
CCOC1=C2CN(S(=O)(=O)c3ccc(C)cc3)[C@H](c3ccccc3)C[C@@H]2N(S(=O)(=O)c2ccccc2C)[C@H](c2ccccc2)C1	/	/	/	/	/	-1.9
NC1=C(c2ccccc2)C(=O)NC1=O	-19.9	0.6	1.3	0.4	2.2	4.2
COc1ccccc1N1CCN(C(CNS(=O)(=O)c2ccccc2)c2cccnc2)CC1 (configuration not stated)	28.4	4.5	-1.0	3.5	5.7	-2.2
COc1cccc(C(=O)Nc2c(C(N)=O)oc3ccccc23)c1	-3.3	2.2	0.2	-5.7	2.1	111.2*
COc1cc(OC)cc(C(=O)N[C@H](C(=O)OCC(=O)Nc2cccc(F)c2)C(C)C)c1	3.7	1.8	-38.6	-3.1	-0.7	0.5
CCOc1c(Cl)cc(CNc2ccc(N3CCCC3)cc2)cc1OC	63.4*	/	/	-34.9	-13.4	-19.5
CCn1c2ccccc2c2nc3cc(OC)c(OC)cc3nc21	41.3	5.4	0.8	-13.9	-9.4	50.9*
C=CCn1c(O)c(N=NC(=O)OCC)c2ccccc21	1.1	-0.9	1.2	8.1	-4.3	2.5
O=C(c1ccccc1)c1ccc(NCCCn2ccnc2)c([N+](=O)[O-])c1	56.3*	2.9	1.3	-7.0	-1.2	-11.8
CSc1ccccc1C(=O)Nc1cc(C)cc(C)c1	4.2	0.3	0.7	1.4	-6.0	-0.2
Cc1ccc(CSCCNS(=O)(=O)c2ccc([N+](=O)[O-])cc2)cc1	68.2*	3.2	0.4	13.2	-2.4	-0.3
CC(C)C[C@H](NC(=O)c1nc[nH]c1C(=O)N[C@@H](CCCCN)C(=O)OC(C)(C)C)C(=O)OC(C)(C)C	/	/	/	0.9	/	1.3
CC(=O)Nc1ccc(S(=O)(=O)NCc2nc(-c3ccccc3Cl)no2)cc1	0.9	1.9	1.1	2.7	-3.2	0.5
